High-throughput results deposited in PubChem BioAssay by several laboratories.
STAT3 act – increases IL-6 driven STAT3 reporter signal. actives 0.91% (n = 190,000). activation (% of control), % at 5.6 µM. U3A cells, IL-6 STAT3-luciferase reporter, luminescence; 100% = signal with IL-6 EC80 alone;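 active means activation above the screen-wide mean of compound activation plus 3 SD, cut at about 130% in these data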;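 further: 0% = background luminescence of wells with medium and substrate only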
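Assay system – human STAT1-deficient U3A cells with stable STAT3-luciferase reporter · Also added – IL-6 (33 ng/mL) · Schedule – compound 1 h, then IL-6 6 h at 37 °C · Technique – reporter luminescence signal · Evaluation – % activation versus median of IL-6-stimulated wells · Benchmarks – IL-6-only wells as 100% reference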
STAT1 act – activators of IFN-gamma induced STAT1 signaling; NIH 3T3 STAT1-luciferase reporter, luminescence; 100% = IFN-gamma alone, no compound; AID 932; actives 2.6% (n = 200,000); activation (% of control), % at 5.5 µM;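 active means activation above the screen-wide mean activation plus 3 SD, cut at about 130% in these data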;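 further: raw ratio to IFN-gamma control signal so 100% means no change and 0% no light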
NF-kB neuron act – NF-kB expression increase, human neuronal cells; NF-kB reporter expression; hits give high values; fold change at 12.5 µM; actives 1.6% (n = 190,000); AID 1239; in the data active means fold change above about 3.3
APP 5'UTR act – APP 5'UTR luciferase reporter activation; activation, % at 2 µM; actives 1% (n = 190,000); SH-SY5Y APP 5'UTR luciferase reporter, luminescence; zero percent = DMSO vehicle wells;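 active means activation above a set limit, based on mean plus 3 SD of controls, cut at about 140% in these data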
STAT1 inh – reduces IFN-gamma driven STAT1 reporter signal | NIH 3T3 STAT1-luciferase reporter, luminescence | actives 0.35% (n = 200,000) | AID 920 | inhibition, % at 5.5 µM;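 active means inhibition above a set limit, the mean inhibition across all tested compounds plus 3 SD, cut at about 34% in these data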;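 further: 0% = IFN-gamma with DMSO and 100% = IFN-gamma with 300 µM nifuroxazide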
STAT3 inh – inhibitors of IL-6 induced STAT3 signaling; actives 0.89% (n = 190,000); inhibition, % at 5.5 µM; U3A cells, IL-6 STAT3-luciferase reporter, luminescence; host cell line lacks STAT1;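 active means inhibition above the mean inhibition across all screened compounds plus 3 SD, cut at about 44% in these data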;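 further: 0% = DMSO only wells and 100% = 100 µM nifuroxazide control wells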
* hit, by the source's call; . = not tested or not shown. Only some compounds are listed: those with a hit (about 4.9% of all), similar ones and a draw of the others.

SMILES	STAT3 act	STAT1 act	NF-kB neuron act	APP 5'UTR act	STAT1 inh	STAT3 inh
O=C(c1ccc(N2CCOCC2)cc1)c1cccs1	67	141*	5.1*	132	-44	39
COc1ccc(N=Cc2nc(-c3ccco3)oc2O)cc1	101	136*	2.4	26	-39	2
O=C(O)c1cccc(COc2ccccc2Cl)c1	.	.	15*	.	.	.
CCOc1cccc2cc(C(C)=O)oc12	106	96	1	19	3	5
CCCCOc1ccc(-c2nc(-c3cccnc3)no2)cc1	107	128	5.2*	175*	-29	-4
COc1ccc2cnn(CCOc3ccccc3)c(=O)c2c1OC	74	146*	3.6*	176*	-51	35
CCCCOc1ccc(-c2cn3ccccc3n2)cc1[N+](=O)[O-]	102	132*	4.6*	134	-35	-2
O=C(N/N=C/c1cc2c(cc1Cl)OCO2)c1ccccn1	93	134*	.	23	-38	18
CC(C)(C)c1ccc(/C=C2\SC(=O)N(CCNC(=O)c3cccc(S(=O)(=O)N4CCOCC4)c3)C2=O)cc1	88	114	0.72	135*	-16	17
C=CCn1c(COc2ccc(Cl)cc2)nnc1SCC(=O)c1c(N)n(C)c(=O)n(C)c1=O	94	103	1.1	-26	-3	11
c1ccc(C2=Nc3ccccc3OC2)cc1	100	132*	4.8*	13	-35	7
CC(c1ccco1)N(C(=O)COc1ccc(Cl)cc1Cl)c1ccccn1 (stereo not drawn)	85	122	4*	197*	-24	23
CCOC(=O)Cn1cncc1-c1ccc([N+](=O)[O-])cc1	90	130*	1.8	6	-34	16
COc1ccc(-c2ocnc2C(=O)N2CCN(C(c3ccccc3)c3ccccc3)CC2)cc1	102	94	1.1	6	5	-1
Cn1c(-c2ccc3ccccc3n2)nc2cnccc21	110	133*	2	109	-36	-2
Fc1ccc(-c2nc3c(Cl)cc(C(F)(F)F)cn3c2Cl)cc1	134*	110	2.1	-2	-11	-36
COc1ccccc1NC(=O)c1oc2ccccc2c1NC(=O)c1cc(OC)c(OC)c(OC)c1	94	102	.	5	-2	11
CCOC(=O)N1CCC(N2CCCC(C(=O)c3ccccc3OC)C2)CC1 (stereo not drawn)	99	105	0.88	7	-8	7
CCOc1ccccc1N1CCN(C(=S)NCc2ccc(Cl)cc2)CC1	104	95	1.3	22	4	3
N#Cc1c(Cl)nsc1NC(=O)c1ccccc1	56	49	0.56	-2	55*	56*
CC(C)N(N=Nc1ccc([N+](=O)[O-])cc1)C(C)C	94	87	0.88	10	14	11
c1ccc2c(c1)nnn1c3ccccc3nc21	60	146*	5.3*	147*	-51	48*
Cc1cccc(-c2nnc(-c3ccccc3)o2)c1	118	132*	3.2	89	-35	-15
COCCCN=Cc1c(C)[nH]n(-c2ccc(Br)cc2Br)c1=O	96	102	0.81	4	-3	15
COC(=O)c1ccc(Cl)c(NC(=O)c2ccc(-c3ccccc3)cc2)c1	136*	101	1.3	-2	-1	-31
SMILES	STAT3 act	STAT1 act	NF-kB neuron act	APP 5'UTR act	STAT1 inh	STAT3 inh
COc1cc(-c2nc3ccc(N4CCN(C)CC4)cc3[nH]2)cc(OC)c1OC	84	79	1.1	18	22	22
CN(CCOc1ccccc1)C(=O)c1cc([N+](=O)[O-])cc([N+](=O)[O-])c1	104	98	0.88	22	0	-2
CN1CCN(c2nc(-c3cccs3)cs2)CC1	80	111	1.3	3	-14	27
S=C(Nc1ccccc1)Nc1ccc(OCc2ccc(Cl)cc2Cl)cc1	51	47	0.4	-70	59*	64*
COc1ccc(OC(=O)c2ccncc2)cc1	98	100	1.2	-1	0	6
Cc1ccc(-c2nc(NCc3ccco3)n(S(C)(=O)=O)n2)cc1	114	144*	2.8	19	-51	-9
COc1ccc(C(=O)OCCc2ccc(O)cc2)cc1	93	148*	6.7*	118	-53	6
COCCN1Cc2c(sc(C)c2C)N(C(=O)c2ccccc2)C1	138*	109	2.5	52	-10	-32
CCCc1ccc(-c2cc(C(=O)Nc3ccc([N+](=O)[O-])cn3)c3ccccc3n2)cc1	83	102	0.93	23	-2	23
Clc1ccc2nc(C3CCN(Cc4ccccc4)CC3)[nH]c2c1	107	101	0.95	-1	-1	4
COc1ccc(-c2cn3ccccc3n2)cc1OC	173*	130*	2.3	104	-32	-82
N#Cc1cc2c(nc1SCc1nc3ccccc3[nH]1)CCC2	92	127	1.6	248*	-30	15
CCOCC(=O)Nc1cc(C)on1	93	117	0.82	6	-21	17
O=C(N/C=C/c1ccccc1)Nc1ccc(Cl)cc1	95	141*	1.3	58	-45	7
COc1cc(/C=N/Nc2nc(C)cc(=O)[nH]2)ccc1OC(=O)c1cccnc1	100	106	1.1	2	-8	2
Cc1cccc(-n2ncc3c(NCc4ccco4)ncnc32)c1	112	130*	2.6	49	-31	-7
O=C(COc1ccc(/C=N/NC(=O)C(=O)N2CCCCCC2)cc1)Nc1ccccc1Cl	88	101	1.1	-3	-1	12
O=C(Nc1ccc2nsnc2c1)C1CC1	88	104	0.97	-2	-6	16
O=C(CCN1C(=O)c2ccccc2C1=O)Nc1ccc(-c2nc3ccccc3s2)cc1	100	142*	1.4	136*	-48	2
CC(=O)c1sc2nc(-c3cccs3)ccc2c1N	108	120	2	74	-21	-5
CCCCC(=O)OCC(=O)c1[nH]c(C)c(C(C)=O)c1C	100	112	1.2	-2	-13	2
COc1ccc(N=CC2=C(O)CCCC2=O)cc1	96	136*	1.7	-2	-39	10
COc1ccc(Nc2nc(N3CCCC3)c3ccccc3n2)cc1	85	86	0.44	-19	14	22
Cc1ccc(OCC(=O)Nc2ccc3c4c(cccc24)CC3)c(C)c1	93	99	1.1	-2	1	11
CCSCc1nnc(SCC(=O)Nc2ccc(OC)cc2)n1C	108	105	1.2	11	-6	-1
